Most compounds without a hit are left out; they make up all but 0.98% or so of the library.
S100A4 inh HTS = blocks human S100A4 binding to myosin IIA peptide; P26447; S100A4/TAMRA-MyoIIA peptide fluorescence polarization; inhibition, % at 10.7 µM; 360,000 compounds, 0.14% hits; AID 652163;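 active = mean inhibition of at least 70% across replicates, with every replicate also reaching that level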
Target sequence (P26447 whole entry, looked up): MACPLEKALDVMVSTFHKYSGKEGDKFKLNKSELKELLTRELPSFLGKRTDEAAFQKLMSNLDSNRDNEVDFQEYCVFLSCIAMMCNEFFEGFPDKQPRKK
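Material: human S100A4 monomer with TAMRA-labelled myosin IIA peptide; buffer or medium: HEPES pH 7.2 with CaCl2, KCl, NaCl, DTT, Triton; compound dosing: one concentration per compound; schedule: 5 min incubation before reading; benchmarks: neutral control DMSO, positive control TFP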
ERAP1 HTS inh = inhibitors of human ERAP1 aminopeptidase. recombinant ERAP1, Leu-AMC fluorescence, 60 min. inhibition, % at 10.7 µM. Q9NZ08. 340,000 compounds, 0.15% hits. AID 652197;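 active = mean replicate inhibition of at least 30%, or all replicates individually reaching that 30% level; inactive = mean below 30% and not every replicate reaching it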
Statin myotox sup = suppressors of simvastatin-induced myotoxicity in C2C12 myotubes. AID 602340. ATP luminescence, 48 h; scaled: DMSO 0, geranylgeraniol control 100. rescue of ATP level, % at 7.49 µM. 330,000 compounds, 0.78% hits;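 active = mean ATP rescue above about 67%, or every replicate alone reaching that limit, limit read from the data, passing the limit was not always enough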;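 also: myotubes were challenged with 10 µM simvastatin during compound exposure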
Rtt109 Vps75 = blocks Candida albicans Rtt109/Vps75 acetyltransferase activity. Q5AAJ8. purified Rtt109/Vps75, ThioGlo CoA-SH fluorescence, 4 h. inhibition, % at 34.9 µM. 330,000 compounds, 0.16% hits. AID 540336;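 active = inhibition of at least 50% in every replicate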
Target sequence (Q5AAJ8 whole entry, looked up): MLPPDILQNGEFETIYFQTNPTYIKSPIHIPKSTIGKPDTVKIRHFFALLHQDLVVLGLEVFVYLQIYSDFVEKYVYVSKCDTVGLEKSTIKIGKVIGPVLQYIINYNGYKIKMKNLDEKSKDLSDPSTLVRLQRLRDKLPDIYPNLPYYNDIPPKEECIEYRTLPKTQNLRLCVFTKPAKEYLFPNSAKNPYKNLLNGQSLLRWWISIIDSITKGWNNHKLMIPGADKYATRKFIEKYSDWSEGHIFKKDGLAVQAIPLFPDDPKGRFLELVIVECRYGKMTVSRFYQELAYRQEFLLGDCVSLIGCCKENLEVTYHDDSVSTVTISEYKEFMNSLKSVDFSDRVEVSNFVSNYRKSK
PGC1a acetyl inh = modulators of PGC1a acetylation; U2OS PGC1a acetylation, AlphaScreen anti-acetyl-lysine; with virally co-expressed GCN5 acetyltransferase; inhibition, % at 15.6 µM; 350,000 compounds, 0.17% hits;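 active = every replicate shows inhibition of at least 40%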
Of the large screens only hits and unclear results are named; the others gave an inactive call.

O=C(C[C@@H]1CC[C@H](NC(=O)NC2CCCCC2)[C@@H](CO)O1)NCc1ccc(Cl)cc1	none (no result: Rtt109 Vps75)
NC(=O)c1cc(-c2ccccc2)nc(N2CCOCC2)n1	Statin myotox sup 86.1 (no result: S100A4 inh HTS, ERAP1 HTS inh)
Cc1ccc(NC(=O)CCNS(=O)(=O)c2ccc3[nH]c(=O)oc3c2)cc1F	Statin myotox sup 111.1
O=C(CCN1C(=O)/C(=C\c2cccc(Br)c2)SC1=S)NCCCN1CCOCC1	none
CCOc1nnc(C)c2c(C)n(-c3ccc(Cl)cc3)nc12	Statin myotox sup 119 (no result: S100A4 inh HTS, ERAP1 HTS inh)
CCOC(=O)N(C)C[C@H]1OCc2ccccc2-c2ccccc2C(=O)N([C@@H](C)CO)C[C@@H]1C	none (no result: Rtt109 Vps75)
CN(C)CCN1C(=O)NC(C)(c2ccc([N+](=O)[O-])cc2)C1=O (stereo not drawn)	none
C[C@@H]1CN([C@H](C)CO)S(=O)(=O)c2ccc(-c3ccc(F)cc3)cc2O[C@@H]1CN(C)C(=O)C1CCCCC1	none (no result: Rtt109 Vps75)
O=C(Nc1ccc(F)c(F)c1)C1CCCN(S(=O)(=O)c2cnc[nH]2)C1 (stereo not drawn)	Statin myotox sup 97 (no result: S100A4 inh HTS, ERAP1 HTS inh)
CC[n+]1c(C)cc(C)n1-c1ccccc1	ERAP1 HTS inh 102 (no result: Statin myotox sup)
CO[C@H]1CC[C@H]2CCOc3c(C#N)cccc3C(=O)N(C)C[C@H](c3ccccc3)CC(=O)N(C)C[C@H]1O2	S100A4 inh HTS 121 (no result: Rtt109 Vps75)
CC(C)=C1C(=O)NN(c2ccc(F)c(Cl)c2)C1=O	none
C[C@H](CO)N1C[C@H](C)[C@@H](CN(C)Cc2ccc(Cl)c(Cl)c2)Oc2ccc(NC(=O)C3CC3)cc2CC1=O	Statin myotox sup 85 (no result: Rtt109 Vps75)
COc1ccc(C2=NN(CCC(=O)NC3CCC(C)CC3)C(=O)CC2)cc1 (stereo not drawn)	S100A4 inh HTS 88.4
CCOc1ccc(NC(=O)CN(C)C(=O)C2CC(=O)N(c3ccc4c(c3)OCCO4)C2)cc1OCC (stereo not drawn)	none
O=[N+]([O-])c1ccc(N2CCCCC2)s1	Statin myotox sup 125 (no result: Rtt109 Vps75)
CC(C)n1c(=S)[nH]c2cc(Cl)ccc21	PGC1a acetyl inh 69
COc1ccc(C2C(Oc3ccccc3)C(=O)N2c2ccc(C)c(C)c2)cc1OC (stereo not drawn)	none (no result: S100A4 inh HTS, ERAP1 HTS inh)
CC1(C(=O)Nc2cccc(C#N)c2)CCN1C(=O)CCc1ccccc1 (stereo not drawn)	PGC1a acetyl inh 44 (no result: Rtt109 Vps75)
CCOc1ccccc1NC(=O)C(CC)Sc1nc2ccncc2[nH]1 (stereo not drawn)	none
C[C@@H]1CN([C@H](C)CO)C(=O)c2cc(-c3ccccc3)cnc2O[C@@H]1CN(C)C(=O)c1cccnc1	none (no result: Statin myotox sup, Rtt109 Vps75)
CCOC(=O)C1=C(C)NC(=S)N(C(C)=O)C1c1ccc(OC)c(OC)c1 (stereo not drawn)	none (no result: ERAP1 HTS inh, Statin myotox sup)
C[C@H](CO)N1C[C@H](C)[C@@H](CN(C)Cc2ccc(C(=O)O)cc2)Oc2ccc(NC(=O)Cc3cn(C)c4ccccc34)cc2CC1=O	none (no result: Statin myotox sup, Rtt109 Vps75)
CCCN1C[C@H](C)[C@@H](OC)CN(C)C(=O)c2cc(NC(=O)c3cccc(F)c3)ccc2OC[C@H]1C	none (no result: Rtt109 Vps75)
CCCNC(=O)Cn1sc2nc(C)cc(C)c2c1=O	Rtt109 Vps75 113 (no result: Statin myotox sup)
Cc1nn(Cc2ccccc2)c(=O)c2nn(-c3ccc(Cl)cc3)c(C)c12	none (no result: S100A4 inh HTS, ERAP1 HTS inh, Statin myotox sup, PGC1a acetyl inh)
c1coc(-c2nc3ccccc3s2)c1	Statin myotox sup 120
N=c1oc2ccccc2cc1-c1nc2ccccc2c(=O)[nH]1	Statin myotox sup 92
COc1ccc2c3c(n(C)c2c1)[C@@H](CO)N(C(=O)c1cnccn1)CC31CCN(C)CC1	none (no result: S100A4 inh HTS, ERAP1 HTS inh, Statin myotox sup, Rtt109 Vps75)
COc1ccc([C@H]2/C=C\CN(S(=O)(=O)c3cccc4cccnc34)[C@@H](C)C(=O)N2Cc2ccc(F)cc2)cc1	none
O=C(CCN1C(=O)/C(=C/c2ccccc2)SC1=S)Nc1ccccn1	Statin myotox sup 93.2
Cc1cc(C)c(NC(=O)CNC(=O)COC(=O)/C=C/c2cccs2)c(C)c1	S100A4 inh HTS 83.8
Cc1ccc(S(=O)(=O)Nc2ccc3c(c2)C(=O)N([C@H](C)CO)C[C@@H](C)[C@H](CN(C)S(C)(=O)=O)OCCCC[C@@H](C)O3)cc1	S100A4 inh HTS 125 (no result: Statin myotox sup, Rtt109 Vps75)
CS(=O)(=O)Nc1ccc(C(=O)Nc2ccccc2C(=O)N2CCCC2)cc1	Statin myotox sup 90 (no result: S100A4 inh HTS, ERAP1 HTS inh)
C[C@@H]1CN([C@H](C)CO)C(=O)c2cc(-c3ccccc3F)cnc2O[C@H]1CN(C)Cc1cccc(C(=O)O)c1	none (no result: Rtt109 Vps75)
CCNC(=O)C[C@H]1CC[C@H](NC(=O)C2CCC2)[C@H](CO)O1	none (no result: Rtt109 Vps75)
CCCC1(CCC)NC(=O)N(CC(=O)N2CCN(C(=O)c3ccco3)CC2)C1=O	Statin myotox sup 98 (no result: S100A4 inh HTS, ERAP1 HTS inh)
Cc1ccc(S(=O)(=O)Nc2ccc3c(c2)C(=O)N([C@H](C)CO)C[C@H](C)[C@H](CN(C)C(=O)NC(C)C)OCCCC[C@H](C)O3)cc1	none (no result: Statin myotox sup, Rtt109 Vps75)
Cc1cc(C(=O)Nc2cccc3c2O[C@@H](CN(C)C(=O)Nc2ccccc2)[C@@H](C)CN([C@H](C)CO)C3=O)n(C)n1	none (no result: Rtt109 Vps75)
Cc1ccc(CN(C)C[C@H]2OCc3cn(nn3)CCCC(=O)N([C@H](C)CO)C[C@@H]2C)cc1	none (no result: S100A4 inh HTS, ERAP1 HTS inh, Rtt109 Vps75)
COc1ccc(C2C(Oc3ccccc3)C(=O)N2c2cc(C)ccc2C)cc1OC (stereo not drawn)	Statin myotox sup 73 (no result: S100A4 inh HTS, ERAP1 HTS inh)
O=C(Nc1ccccc1Oc1cccnc1)C1CCCN(Cc2ccccc2O)C1 (stereo not drawn)	none
CCCCN1C(=S)SC(C)(C)C1/[N+]([O-])=C/c1cccnc1 (stereo not drawn)	Statin myotox sup 98 (no result: S100A4 inh HTS, ERAP1 HTS inh)
CCC(=O)N[C@@H]1C=C[C@H](CC(=O)NCC2CC2)O[C@@H]1CO	none (no result: Statin myotox sup, Rtt109 Vps75)
Cc1ccc2c(c1)nc(NCCO)n2C	Statin myotox sup 91 (no result: S100A4 inh HTS, ERAP1 HTS inh)
CC(C)n1c(=S)[nH]c2ccccc2c1=O	none (no result: S100A4 inh HTS, ERAP1 HTS inh)
CCCNC(=O)Nc1ccc2c(c1)C(=O)N(C)C[C@@H](OC)[C@@H](C)CN[C@@H](C)CO2	S100A4 inh HTS 111 (no result: Rtt109 Vps75)
COc1ccc(-c2noc(CCCOc3ccc(Cl)cc3Cl)n2)cc1	Statin myotox sup 109 (no result: S100A4 inh HTS, ERAP1 HTS inh)
COc1ccccc1N1C(=O)C(Cl)=C(Nc2ccccc2O)C1=O	Rtt109 Vps75 75.0 (no result: S100A4 inh HTS, ERAP1 HTS inh, Statin myotox sup, PGC1a acetyl inh)
C[C@H](CO)N1C[C@H](C)[C@@H](CN(C)C(=O)c2ccccc2)OCCCC[C@H](C)Oc2ccc(NC(=O)NC3CCCCC3)cc2C1=O	none (no result: Rtt109 Vps75)
C[C@@H]1CN([C@H](C)CO)C(=O)c2cc(/C=C/c3ccccc3)cnc2O[C@H]1CN(C)C(=O)c1cnccn1	none (no result: Rtt109 Vps75)
C[C@@H](NC(=O)C[C@H]1CC[C@H]2[C@@H](COC[C@H](O)CN2C(=O)Nc2cc(Cl)cc(Cl)c2)O1)c1ccccc1	none (no result: Rtt109 Vps75)
CC(=O)N1C=CN(C(C)=O)C(c2cn(C)c3ccccc23)C1c1cn(C)c2ccccc12 (stereo not drawn)	Statin myotox sup 115.0 (no result: S100A4 inh HTS, ERAP1 HTS inh)
O=C(NC1CCCC1)N[C@H]1CC[C@@H](CC(=O)N2CCOCC2)O[C@H]1CO	none (no result: Rtt109 Vps75)
O=C1NC(=NCc2ccccc2)NC1(c1ccccc1)c1ccccc1	Statin myotox sup 101

Bioassay records from PubChem.
